Measured values published in PubChem BioAssay AID588736 (Vanderbilt Specialized Chemistry Center, 2011).
Calls of active or inactive are those of the source.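 The calls were made as follows: active = compound halving or more than doubling glutamate potency, or top glutamate response under 75% or over 125% of control; inactive = the rest.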

Biological target: Metabotropic glutamate receptor 1 (Rattus norvegicus) (UniProt P23385)
Assay: rat mGlu1 allosteric modulation, glutamate curve shift, profiling panel, selectivity assay for mGlu5 PAM project, calcium fluorescence, HEK293A cells (AID 588736)
Conditions: glutamate CRC shift, at 10 µM; for Emax: measured here: glutamate Emax with compound; for Emin: measured here: glutamate Emin with compound, stronger effect = higher value
Method in brief: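 system = HEK293A cells expressing rat mGlu1 receptor | reagent = glutamate as agonist, 11-point concentration-response curve | dosing = test compound at a single 10 µM final, or vehicle | schedule = compound added at 1.5 s, glutamate curve at 142 s | technique = Fluo4-AM calcium fluorescence | read-out = fold shift, vehicle EC50 over compound EC50, four-parameter fit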

Chain of Metabotropic glutamate receptor 1 (Rattus norvegicus) (P23385 whole entry, looked up): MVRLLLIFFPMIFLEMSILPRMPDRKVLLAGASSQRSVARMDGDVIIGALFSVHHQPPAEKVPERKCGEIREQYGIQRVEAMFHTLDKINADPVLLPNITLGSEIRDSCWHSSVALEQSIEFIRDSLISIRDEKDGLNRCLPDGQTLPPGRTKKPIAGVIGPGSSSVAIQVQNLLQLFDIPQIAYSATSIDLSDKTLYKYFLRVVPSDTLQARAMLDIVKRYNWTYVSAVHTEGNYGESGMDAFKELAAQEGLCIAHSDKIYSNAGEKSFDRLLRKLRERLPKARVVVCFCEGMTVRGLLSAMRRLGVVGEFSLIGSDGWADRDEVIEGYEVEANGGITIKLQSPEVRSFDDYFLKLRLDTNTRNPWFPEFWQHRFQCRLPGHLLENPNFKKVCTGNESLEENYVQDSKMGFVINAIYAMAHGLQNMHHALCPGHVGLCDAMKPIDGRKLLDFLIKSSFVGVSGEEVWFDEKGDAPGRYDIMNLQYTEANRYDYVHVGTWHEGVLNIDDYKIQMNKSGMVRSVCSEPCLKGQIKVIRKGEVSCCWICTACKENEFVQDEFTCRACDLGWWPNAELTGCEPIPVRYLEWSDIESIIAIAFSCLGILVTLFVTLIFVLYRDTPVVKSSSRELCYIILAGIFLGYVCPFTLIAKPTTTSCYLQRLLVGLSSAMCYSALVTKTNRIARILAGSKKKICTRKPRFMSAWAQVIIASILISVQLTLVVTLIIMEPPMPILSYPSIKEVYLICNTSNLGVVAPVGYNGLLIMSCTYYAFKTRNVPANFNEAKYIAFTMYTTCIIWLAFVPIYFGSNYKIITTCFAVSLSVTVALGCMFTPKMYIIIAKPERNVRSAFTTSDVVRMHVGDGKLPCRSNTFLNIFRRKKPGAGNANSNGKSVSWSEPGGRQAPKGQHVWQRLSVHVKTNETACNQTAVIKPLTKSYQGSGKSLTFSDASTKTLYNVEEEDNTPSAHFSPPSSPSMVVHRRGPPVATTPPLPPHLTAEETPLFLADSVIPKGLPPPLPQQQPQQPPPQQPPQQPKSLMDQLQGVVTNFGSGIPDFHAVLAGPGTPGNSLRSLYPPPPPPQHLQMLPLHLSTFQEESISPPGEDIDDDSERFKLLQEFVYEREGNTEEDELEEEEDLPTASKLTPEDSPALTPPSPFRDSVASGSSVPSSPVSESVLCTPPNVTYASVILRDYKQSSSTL

C[C@@H](NC(=O)c1ccc(C#Cc2cccc(F)c2)cn1)C(C)(C)O
fold shift: 1.43 (inactive)
Emax: 94%
Emin: 1%

CC1(NC(=O)c2ccc(C#Cc3cccc(F)c3)cn2)COC1
fold shift: 0.93 (inactive)
Emax: 91%
Emin: 1%
